# Reference: ChEMBL document CHEMBL4828761, “Development and crystallography-aided SAR studies of multifunctional BuChE inhibitors and 5-HT6R antagonists with β-amyloid anti-aggregation properties” (Eur J Med Chem, 2021)
# The source made the active and inactive calls. The rule behind the calls is not given here.
# How the values were obtained:
# [1] = Half life in CD-1 mouse plasma at 3 mg/kg, iv measured for 480 mins by LC-ESI-MS/MS analysis; type: ADME, organism-based
# In short: (§1)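 Adult male CD-1 mice (20–25 g), dosed in saline i.v. 3 mg/kg or intragastrically 30 mg/kg; 6 animals per time point. Under i.p. ketamine/xylazine anaesthesia, blood collected after decapitation into heparinized tubes, plasma separated; brain homogenized in pH 7.4 phosphate buffer (1:2.5). Acetonitrile precipitation with internal standard, LC/ESI-MS/MS on C18 with formic acid eluents; non-compartmental parameters.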
# Cholinesterase [2] = molecular target: Cholinesterase (Equus caballus, UniProt P81908); test: Inhibition of equine serum BuChE using BTC as substrate preincubated with enzyme for 5 mins followed by substrate addition for 5 mins by Ellman's method; type: cell-free
# [3] = Cytotoxicity against human HepG2 cells assessed as non-toxic concentration incubated for 72 hrs by MTS assay; type: cell-based; details: read-out: MNCC
# In short: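 HepG2 cells grown in MEM with 2 mM glutamine, 1% NEAA, 10% FBS at 37 °C, 5% CO2. Compounds tested in quadruplicate at 0.1, 1, 10 and 100 μM for 72 h; viability read by MTS (CellTiter 96 AQueous) assay. Doxorubicin 1 μM and CCCP 10 μM served as positive controls.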
# [4] = Initial plasma concentration in CD-1 mouse at 3 mg/kg, iv by LC-ESI-MS/MS analysis; type: ADME, organism-based; in short: as §1
# [5] = MRT in CD-1 mouse brain at 3 mg/kg, iv measured for 480 mins by LC-ESI-MS/MS analysis; type: ADME, organism-based; in short: as §1
# [6] = Ratio of drug level in brain to plasma in CD-1 mouse at 3 mg/kg, iv by LC-ESI-MS/MS analysis; type: ADME, organism-based; details: read-out: BPR; in short: as §1
# [7] = Apparent oral clearance in CD-1 mouse at 30 mg/kg measured for 480 mins by LC-ESI-MS/MS analysis; type: ADME, organism-based; details: in vivo; in short: as §1
# [8] = AUC (0 to t) in CD-1 mouse plasma at 30 mg/kg, po measured for 480 mins by LC-ESI-MS/MS analysis; type: ADME, organism-based; parameters: time 480 min, dose 30 mg/kg; in short: as §1
# [9] = Tmax in CD-1 mouse plasma at 30 mg/kg, po measured for 480 mins by LC-ESI-MS/MS analysis; type: ADME, organism-based; in short: as §1
# Cholinesterase [10] = molecular target: T1, Cholinesterase (Homo sapiens, UniProt P06276); test: Inhibition of BuChE in human plasma using BTC as substrate preincubated with enzyme for 5 mins followed by substrate addition for 5 mins by Ellman's method; type: cell-free
# In short: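 Human plasma BuChE at 0.384 U/mL final, with DTNB in 0.1 M phosphate pH 8.0. […] BTC solution (0.00375 M) added; A412 after 5 min. Run in triplicate; IC50 from nonlinear regression of residual activity versus concentration.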
# [11] = Metabolic stability in mouse liver microsomes assessed as parent compound remaining at 50 microM preincubated for 5 mins followed by incubation with NADPH regenerating system for 120 mins by UPLC-MS analysis; type: ADME, Microsome; details: time 125 min, read-out: Stability
# In short: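 Mouse liver microsomes 1 mg/mL in 0.1 M Tris-HCl pH 7.4 with 50 μM compound, preincubated 5 min at 37 °C, then started with NADPH regeneration system; stopped after 120 min at 37 °C with cold methanol, centrifuged, supernatant analysed by UPLC-MS for remaining parent and metabolites. Verapamil served as reference.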
# [12] = Half life in CD-1 mouse brain at 30 mg/kg, po measured for 480 mins by LC-ESI-MS/MS analysis; type: ADME, organism-based; in short: as §1
# [13] = AUC (0 to t) in CD-1 mouse brain at 30 mg/kg, po measured for 480 mins by LC-ESI-MS/MS analysis; type: ADME, organism-based; details: in vivo, 8 h; in short: as §1
# [14] = MRT in CD-1 mouse brain at 30 mg/kg, po measured for 480 mins by LC-ESI-MS/MS analysis; type: ADME, organism-based; in short: as §1
# [15] = Initial drug concentration in CD-1 mouse brain at 3 mg/kg, iv by LC-ESI-MS/MS analysis; type: ADME, organism-based; in short: as §1
# [16] = Apparent oral volume of distribution at steady state in CD-1 mouse at 30 mg/kg measured for 480 mins by LC-ESI-MS/MS analysis; type: ADME, organism-based; details: in vivo; in short: as §1
# [17] = Cmax in CD-1 mouse brain at 30 mg/kg, po measured for 480 mins by LC-ESI-MS/MS analysis; type: ADME, organism-based; parameters: route oral, dose 30 mg/kg, time 480 min; in short: as §1
# [18] = Half life in CD-1 mouse plasma at 30 mg/kg, po measured for 480 mins by LC-ESI-MS/MS analysis; type: ADME, organism-based; in short: as §1
# [19] = Tmax in CD-1 mouse brain at 30 mg/kg, po measured for 480 mins by LC-ESI-MS/MS analysis; type: ADME, organism-based; in short: as §1
# [20] = MRT in CD-1 mouse plasma at 30 mg/kg, po measured for 480 mins by LC-ESI-MS/MS analysis; type: ADME, organism-based; in short: as §1
# [21] = Cmax in CD-1 mouse plasma at 30 mg/kg, po measured for 480 mins by LC-ESI-MS/MS analysis; type: ADME, organism-based; parameters: route oral, dose 30 mg/kg, time 480 min; in short: as §1
# [22] = Oral bioavailability in CD-1 mouse at 30 mg/kg measured for 480 mins by LC-ESI-MS/MS analysis; type: ADME, organism-based; details: in vivo; in short: as §1
# [23] = AUC (0 to t) in CD-1 mouse brain at 3 mg/kg, iv measured for 480 mins by LC-ESI-MS/MS analysis; type: ADME, organism-based; details: in vivo, 8 h; in short: as §1
# [24] = MRT in CD-1 mouse plasma at 3 mg/kg, iv measured for 480 mins by LC-ESI-MS/MS analysis; type: ADME, organism-based; details: in vivo, 8 h; in short: as §1
# [25] = Half life in CD-1 mouse brain at 3 mg/kg, iv measured for 480 mins by LC-ESI-MS/MS analysis; type: ADME, organism-based; in short: as §1
# [26] = Ratio of drug level in brain to plasma in CD-1 mouse at 30 mg/kg, po by LC-ESI-MS/MS analysis; type: ADME, organism-based; details: read-out: BPR; in short: as §1
# [27] = AUC (0 to t) in CD-1 mouse plasma at 3 mg/kg, iv measured for 480 mins by LC-ESI-MS/MS analysis; type: ADME, organism-based; parameters: dose 3 mg/kg, time 480 min; in short: as §1
# [28] = molecular target: Amyloid-beta precursor protein (Homo sapiens) (UniProt P05067); test: Inhibition of self-induced aggregation of amyloid beta (1 to 42) (unknown origin) expressed in Escherichia coli BL21(DE3) at 10 uM incubated for 60 mins by fluorescence based analysis
# Cholinesterase [29] = molecular target: T1, Cholinesterase; test: Inhibition of BuChE in human plasma using BTC as substrate at 10 uM preincubated with enzyme for 5 mins followed by substrate addition for 5 mins by Ellman's method relative to control; type: cell-free; details: time 10.0 min
# In short: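 Human plasma BuChE at 0.384 U/mL final, with DTNB in 0.1 M phosphate buffer pH 8.0. Compound at 10 µM screened, preincubated 5 min at 36 °C.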
# [30] = molecular target: Amyloid-beta precursor protein (Homo sapiens) (UniProt P05067); test: Inhibition of amyloid beta (1 to 42) (unknown origin) self aggregation at 10 uM incubated for 24 to 48 hrs by Thioflavin-T based fluorometric assay; details: time lower […], time upper 48.0 hrs
# [31] = molecular target: 5-hydroxytryptamine receptor 6 (Homo sapiens, UniProt P50406); test: Displacement of [3H]LSD from human 5HT6 receptor expressed in CHO-K1 membrane incubated for 60 mins by solid scintillation counting analysis; type: cell membranes
# [32] = molecular target: Cholinesterase (Equus caballus) (UniProt P81908); test: Reversible inhibition of equine serum BuChE using BTC as substrate at 10XIC50 preincubated with 100-fold diluted enzyme for 120 mins followed by substrate addition and measured after 5 mins by 100-fold dilution assay; type: cell-free; details: time 125.0 min
# In short: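 Equine BuChE preincubated with inhibitor at 100-fold the final enzyme concentration for 30, 60 or 120 min at 25 °C. Then diluted 100-fold into 0.1 M phosphate pH 8 with DTNB. BTC (0.00375 M) added; A412 read after 5 min. Activity recovery compared with enzyme/vehicle blanks; two independent experiments, each in quadruplicate.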
# T1 sequence (P06276 whole entry): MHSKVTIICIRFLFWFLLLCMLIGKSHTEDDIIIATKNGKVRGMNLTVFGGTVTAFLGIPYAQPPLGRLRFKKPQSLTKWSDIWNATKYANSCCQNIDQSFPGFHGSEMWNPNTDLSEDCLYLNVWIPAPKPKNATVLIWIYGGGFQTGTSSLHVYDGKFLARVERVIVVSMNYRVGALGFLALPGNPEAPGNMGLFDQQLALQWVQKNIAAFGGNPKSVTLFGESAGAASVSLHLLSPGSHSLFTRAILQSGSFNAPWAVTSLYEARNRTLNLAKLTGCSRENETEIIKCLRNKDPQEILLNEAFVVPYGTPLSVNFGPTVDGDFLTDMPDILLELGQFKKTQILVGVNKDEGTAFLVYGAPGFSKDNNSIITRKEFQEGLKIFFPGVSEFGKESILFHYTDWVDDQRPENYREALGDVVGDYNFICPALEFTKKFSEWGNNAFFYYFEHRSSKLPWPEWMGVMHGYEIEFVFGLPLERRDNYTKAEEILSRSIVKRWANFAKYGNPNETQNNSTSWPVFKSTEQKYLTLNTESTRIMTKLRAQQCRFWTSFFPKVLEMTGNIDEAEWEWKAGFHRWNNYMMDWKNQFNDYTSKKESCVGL
# Chain of Cholinesterase (Equus caballus, UniProt P81908) (P81908 whole entry): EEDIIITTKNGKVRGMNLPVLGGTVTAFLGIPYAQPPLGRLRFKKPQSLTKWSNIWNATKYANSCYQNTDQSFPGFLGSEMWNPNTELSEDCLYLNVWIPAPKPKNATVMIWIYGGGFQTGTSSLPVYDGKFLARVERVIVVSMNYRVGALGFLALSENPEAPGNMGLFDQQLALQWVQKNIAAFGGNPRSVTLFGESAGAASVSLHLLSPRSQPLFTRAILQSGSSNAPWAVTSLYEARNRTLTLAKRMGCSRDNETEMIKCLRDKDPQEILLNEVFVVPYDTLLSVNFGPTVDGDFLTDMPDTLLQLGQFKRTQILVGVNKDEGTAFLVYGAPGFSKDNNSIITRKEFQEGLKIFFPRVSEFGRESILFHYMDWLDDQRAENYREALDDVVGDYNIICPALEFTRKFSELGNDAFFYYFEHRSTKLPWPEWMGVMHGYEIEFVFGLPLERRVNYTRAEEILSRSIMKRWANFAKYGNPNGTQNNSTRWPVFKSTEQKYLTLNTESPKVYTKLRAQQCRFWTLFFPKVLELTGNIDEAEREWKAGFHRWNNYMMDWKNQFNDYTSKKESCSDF
# Chain of Amyloid-beta precursor protein (Homo sapiens) (P05067 whole entry): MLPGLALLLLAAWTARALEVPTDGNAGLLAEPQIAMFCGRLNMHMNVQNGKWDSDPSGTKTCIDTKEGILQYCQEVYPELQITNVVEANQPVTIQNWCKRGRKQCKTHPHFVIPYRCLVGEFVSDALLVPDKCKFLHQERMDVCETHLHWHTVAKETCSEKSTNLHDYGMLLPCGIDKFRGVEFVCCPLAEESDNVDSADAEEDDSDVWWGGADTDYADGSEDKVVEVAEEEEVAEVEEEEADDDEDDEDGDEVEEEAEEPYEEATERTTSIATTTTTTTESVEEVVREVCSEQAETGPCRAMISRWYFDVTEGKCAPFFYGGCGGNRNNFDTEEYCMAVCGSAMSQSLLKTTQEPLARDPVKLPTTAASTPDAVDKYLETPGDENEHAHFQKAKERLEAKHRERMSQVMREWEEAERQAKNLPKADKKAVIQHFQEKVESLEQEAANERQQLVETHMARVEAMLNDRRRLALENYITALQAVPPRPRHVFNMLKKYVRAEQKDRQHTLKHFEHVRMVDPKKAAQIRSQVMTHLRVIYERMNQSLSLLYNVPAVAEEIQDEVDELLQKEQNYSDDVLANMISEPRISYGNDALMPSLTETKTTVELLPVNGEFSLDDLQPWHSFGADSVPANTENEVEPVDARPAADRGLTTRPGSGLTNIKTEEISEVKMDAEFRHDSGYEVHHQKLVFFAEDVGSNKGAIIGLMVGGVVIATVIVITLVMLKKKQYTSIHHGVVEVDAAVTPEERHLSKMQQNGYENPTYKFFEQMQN
# Chain of 5-hydroxytryptamine receptor 6 (P50406 whole entry): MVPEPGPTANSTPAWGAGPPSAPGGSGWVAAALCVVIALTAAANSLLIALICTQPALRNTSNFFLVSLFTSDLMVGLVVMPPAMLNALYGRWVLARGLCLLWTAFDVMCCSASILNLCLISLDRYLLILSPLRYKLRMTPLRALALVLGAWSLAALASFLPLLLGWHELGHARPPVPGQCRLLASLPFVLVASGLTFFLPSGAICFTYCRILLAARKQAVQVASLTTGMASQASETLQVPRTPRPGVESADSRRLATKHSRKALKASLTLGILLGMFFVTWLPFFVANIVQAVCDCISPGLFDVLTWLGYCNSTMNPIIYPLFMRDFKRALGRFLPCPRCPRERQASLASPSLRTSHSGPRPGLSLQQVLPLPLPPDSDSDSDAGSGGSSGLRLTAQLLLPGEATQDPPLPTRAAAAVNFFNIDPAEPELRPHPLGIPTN
# Chain of Cholinesterase (Equus caballus) (P81908 whole entry): as the sequence (P81908 whole entry) above
smiles,measurement,setting,value
O=S(=O)(c1ccccc1)n1ccc2c(OCCNCC3CCCCC3)cccc21,half-life,[1],5.53 h
same,IC50,Cholinesterase [2],89.9 nM
same,MNTC at 72 h,[3],≤ 1000 nM
same,C0,[4],176 ng/mL
same,MRT,[5],2.83 h
same,Kp,[6],3.33
same,CL/F,[7],189 mL/min/kg
same,AUC(0-t) at 8 h,[8],1800 ng·h/mL
same,Tmax,[9],1 h
same,IC50,Cholinesterase [10],551 nM
same,"remaining at 2 h, 50 µM",[11],59%
same,half-life,[12],3 h
same,AUCt,[13],734469 ng·min/g
same,MRT,[14],3.24 h
same,C0,[15],404 ng/mL
same,Vd/F,[16],81.4 L/kg
same,Cmax,[17],2800 ng/mL
same,half-life,[18],4.97 h
same,Tmax,[19],1 h
same,MRT,[20],3.24 h
same,Cmax,[21],532 ng/mL
same,bioavailability,[22],28.7%
same,AUCt,[23],125194 ng·min/g
same,MRT,[24],3.18 h
same,half-life,[25],2.97 h
same,Kp,[26],6.79
same,AUC(0-t) at 8 h,[27],627 ng·h/mL
O=S(=O)(c1ccccc1)n1ccc2c(N3CCN(CCCCCCNc4c5c(nc6ccccc46)CCCC5)CC3)cccc21,inhibition,[28],30%
CC(C)(C)OC(=O)N1CCCC(CNCCOc2cccc3c2CCN3Cc2ccccc2)C1 (stereo not given),IC50,Cholinesterase [2],25.7 nM
same,inhibition,Cholinesterase [29],> 50%
same,IC50,Cholinesterase [10],175 nM
same,inhibition,[30],79.7%
same,Ki,[31],1080 nM
same,inhibition,[32],Active
CC(C)(C)OC(=O)N1CCCC(CNCCOc2cccc3c2ccn3Cc2ccccc2)C1 (stereo not given),IC50,Cholinesterase [2],11 nM
same,inhibition,Cholinesterase [29],> 50%
same,IC50,Cholinesterase [10],115 nM
same,inhibition,[30],79.4%
same,Ki,[31],369 nM
same,inhibition,[32],Active
